Activity calls are given as the source filed them. The rule behind the calls is not given here. Bounds are passed on as bounds.

Experimental findings from ChEMBL document CHEMBL3797175, “Discovery of 6-(difluoro(6-(4-fluorophenyl)-[1,2,4]triazolo[4,3-b][1,2,4]triazin-3-yl)methyl)quinoline as a highly potent and selective c-Met inhibitor” (Eur J Med Chem, 2016) are described below.

A short description of data set [1]: Oral bioavailability in Sprague-Dawley rat at 10 mg/kg administered as single dose. It is filed as ADME, organism-based. As to conditions: in vivo. In a few lines:
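Male Sprague-Dawley rats (n=3), single dose. IV 2 mg/kg in 1% DMA/9% Cremophor/90% saline; PO 10 mg/kg in 0.5% CMC-Na. For one compound, IV 10 mg/kg in DMSO/Tween 80/PEG40 and PO 10 mg/kg in 10% DMSO/5% Tween 80/85% saline.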

Data set [2] can be described thus: Selectivity ratio of IC50 for human AGS cells to IC50 for human EBC1 cells. It is filed as ADME, cell-based. In a few lines:
(§1)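 Both IC50s in each ratio come from one proliferation assay. Cells were seeded and exposed the next day to a range of concentrations for 72 h, then read by SRB or MTT. IC50s were fitted by four-parameter concentration–response, with each concentration at least in triplicate and at least 2 experiments. BaF3/TPR-Met is murine pre-B BaF3 transfected with TPR-MET and puromycin-selected.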

In data set [3] the target is Proto-oncogene tyrosine-protein kinase receptor Ret (Homo sapiens) (UniProt P07949). The data set can be described thus: Inhibition of recombinant RET (unknown origin) using poly (Glu, Tyr) 4:1 as substrate at 1000 nM incubated for 60 mins by ELISA relative to control. In a few lines:
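Recombinant tyrosine kinases assayed on wells precoated with poly(Glu,Tyr)4:1 (20 µg/mL). ATP 10 µmol/L in HEPES pH 7.4 buffer with MgCl2, MnCl2, Na3VO4 and DTT; compound in 1% DMSO, 1% DMSO as control. Reaction 60 min at 37 °C. Phosphotyrosine detected with PY99 and HRP anti-mouse, o-phenylenediamine, A490. Inhibition % relative to control; two experiments.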
In general terms: An ELISA detects its analyte on a solid surface through an enzyme-linked reagent.

Data set [4] addresses T1, TPR/MET fusion protein (Mus musculus) (UniProt P16056+F6ZDS4). The data set can be described thus: Inhibition of TPR-MET in mouse BAF3 cells assessed as reduction in AKT phosphorylation at Serine 473 at 10 nM after 1 hr by Western blot analysis. The data set is classed as cell-based. In a few lines:
(§2)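 BaF3 stably expressing TPR-MET (puromycin-selected), grown with IL-3-conditioned medium. Treated 1 h at 37 °C, lysed in SDS sample buffer. 10% SDS-PAGE and immunoblot for phospho-c-Met, phospho-ERK1/2, phospho-AKT and totals; ECL detection.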
On the technique in general: A western blot detects proteins with antibodies after separation by electrophoresis.

Data set [5] deals with T1, TPR/MET fusion protein (Mus musculus). The data set is described as follows: Inhibition of TPR-MET in mouse BAF3 cells assessed as reduction in ERK phosphorylation at Threonine 202 at 10 nM after 1 hr by Western blot analysis. It is filed as cell-based. The gist of the method: as §2
For data set [6], the target named is T2, Hepatocyte growth factor receptor (Homo sapiens, UniProt P08581). The data set can be described thus: Inhibition of c-Met in HGF stimulated human U87MG cells assessed as reduction in ERK phosphorylation at Threonine 202 at 10 nM after 1 hr by Western blot analysis. As to conditions: U-87MG ATCC. The data set is classed as cell-based. The gist of the method: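 U87MG cells serum-starved 24 h, treated 1 h at 37 °C, then stimulated with HGF 100 ng/mL for 15 min. Lysed in SDS buffer, run on 10% SDS-PAGE and immunoblotted for phospho-ERK1/2 and phospho-AKT; ECL detection.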

In data set [7] the target is T2, Hepatocyte growth factor receptor. The data set can be described thus: Inhibition of c-Met in HGF stimulated human U87MG cells assessed as reduction in ERK phosphorylation at Tyrosine 204 at 10 nM after 1 hr by Western blot analysis. It is filed as cell-based. To be noted: U-87MG ATCC. The gist of the method: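 U87MG cells serum-starved 24 h, pretreated with compound 1 h at 37 °C, then stimulated with HGF (100 ng/mL) for 15 min. Lysed in 1× SDS sample buffer, resolved by 10% SDS-PAGE and blotted to nitrocellulose. Probed for phospho-c-Met, phospho-ERK1/2, phospho-AKT and totals, with GAPDH as loading control. ECL detection.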

Data set [8] addresses Tyrosine-protein kinase receptor TYRO3 (Homo sapiens, UniProt Q06418). The data set is described as follows: Inhibition of recombinant TYRO3 (unknown origin) using poly (Glu, Tyr) 4:1 as substrate incubated for 60 mins by ELISA.
Another data set has as its system NCI-H292. The data set can be described thus: Antiproliferative activity against human NCI-H292 cells after 72 hrs by SRB or MTT assay. The data set is classed as functional, cell-based. As to conditions: NCI-H292, 72 h. The gist of the method: (§3)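 Cells seeded, exposed next day to a range of concentrations for 72 h. Growth read by sulforhodamine B or MTT. IC50 from four-parameter concentration-response fit. Each concentration tested at least in triplicate, with at least 2 experiments.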
(Tetrazolium dyes change colour on reduction, which living cells bring about.)

A further data set concerns NCI-H226. The data set is described as follows: Antiproliferative activity against human NCI-H226 cells after 72 hrs by SRB or MTT assay. The data set is classed as functional, cell-based. As to conditions: NCI-H226, 72 h. The gist of the method: as §3
The nature of data set [9]: Antiproliferative activity against human BGC823 cells after 72 hrs by SRB or MTT assay. To be noted: BGC-823, 72 h. The data set is classed as functional, cell-based. The gist of the method: as §3
The nature of data set [10]: Antiproliferative activity against human MGC803 cells after 72 hrs by SRB or MTT assay. The data set is classed as functional, cell-based. To be noted: MGC-803, 72 h. The gist of the method: as §3
For data set [11], the target named is T2, Hepatocyte growth factor receptor. The data set can be described thus: Inhibition of c-Met in human NCI-H441 cells assessed as inhibition of HGF-induced cell migration after 24 hrs by crystal violet staining based microscopic analysis. The gist of the method:
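NCI-H441 cells, 1.5×10^5 in serum-free medium, placed in upper Transwell chamber (8 µm pores; Matrigel-coated for invasion). Lower chamber serum-free medium ± HGF 100 ng/mL, with compound. After 24 h at 37 °C, non-migrated cells removed. Traversed cells stained with 0.1% crystal violet 15 min and imaged in 5 fields per filter. Three independent experiments.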

Data set [12] can be described thus: Antitumor activity against human EBC1 cells xenografted in athymic nude mouse assessed as tumor growth inhibition at 6.25 mg/kg, po bid for 21 days measured twice a week during compound dosing relative to control. The data set is classed as functional. As to conditions: EBC-1, po, 504 h, read-out: TGI. The gist of the method:
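Nude mice bearing s.c. tumours. Cells were first grown s.c. to 700–800 mm³, then 1.5 mm³ fragments were transplanted s.c. into the right flank. Mice were randomised at 100–200 mm³ (n=6 treated, n=12 vehicle) and dosed orally twice daily for 21 days. Caliper measurement twice weekly; TV = length×width²/2. TGI taken on the final day versus vehicle; Student's t test.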

Data set [13] is described as follows: Selectivity ratio of IC50 for human SMMC7721 cells to IC50 for human EBC1 cells. It is filed as ADME, cell-based. As to conditions: smmc-7721. In a few lines:
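Each cell line was seeded in 96-well plates, then exposed the next day to a range of compound concentrations for 72 h. Growth was read by SRB or MTT assay, and IC50 was fitted by a four-parameter concentration-response curve. Each concentration was run at least in triplicate, in at least 2 experiments. BaF3/TPR-Met are murine pre-B BaF3 cells transfected with TPR-MET cDNA and selected in puromycin.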

Data set [14] is described as follows: Selectivity ratio of IC50 for human HCT116 cells to IC50 for human EBC1 cells. It is filed as ADME, cell-based. To be noted: hct-116. The gist of the method: as §1
A short description of data set [15]: Selectivity ratio of IC50 for human HCT116 cells to IC50 for mouse BAF3 cells expressing TPR-MET. It is filed as ADME, cell-based. In a few lines:
as §1

Data set [16] can be described thus: Selectivity ratio of IC50 for human MDA-MB-231 cells to IC50 for human EBC1 cells. The data set is classed as ADME, cell-based. In a few lines:
as §1

Data set [17] in a line: Selectivity ratio of IC50 for human MDA-MB-231 cells to IC50 for human MKN45 cells. The data set is classed as ADME, cell-based. As to conditions: mkn-45. In a few lines: as §1

T2 sequence (P08581 whole entry): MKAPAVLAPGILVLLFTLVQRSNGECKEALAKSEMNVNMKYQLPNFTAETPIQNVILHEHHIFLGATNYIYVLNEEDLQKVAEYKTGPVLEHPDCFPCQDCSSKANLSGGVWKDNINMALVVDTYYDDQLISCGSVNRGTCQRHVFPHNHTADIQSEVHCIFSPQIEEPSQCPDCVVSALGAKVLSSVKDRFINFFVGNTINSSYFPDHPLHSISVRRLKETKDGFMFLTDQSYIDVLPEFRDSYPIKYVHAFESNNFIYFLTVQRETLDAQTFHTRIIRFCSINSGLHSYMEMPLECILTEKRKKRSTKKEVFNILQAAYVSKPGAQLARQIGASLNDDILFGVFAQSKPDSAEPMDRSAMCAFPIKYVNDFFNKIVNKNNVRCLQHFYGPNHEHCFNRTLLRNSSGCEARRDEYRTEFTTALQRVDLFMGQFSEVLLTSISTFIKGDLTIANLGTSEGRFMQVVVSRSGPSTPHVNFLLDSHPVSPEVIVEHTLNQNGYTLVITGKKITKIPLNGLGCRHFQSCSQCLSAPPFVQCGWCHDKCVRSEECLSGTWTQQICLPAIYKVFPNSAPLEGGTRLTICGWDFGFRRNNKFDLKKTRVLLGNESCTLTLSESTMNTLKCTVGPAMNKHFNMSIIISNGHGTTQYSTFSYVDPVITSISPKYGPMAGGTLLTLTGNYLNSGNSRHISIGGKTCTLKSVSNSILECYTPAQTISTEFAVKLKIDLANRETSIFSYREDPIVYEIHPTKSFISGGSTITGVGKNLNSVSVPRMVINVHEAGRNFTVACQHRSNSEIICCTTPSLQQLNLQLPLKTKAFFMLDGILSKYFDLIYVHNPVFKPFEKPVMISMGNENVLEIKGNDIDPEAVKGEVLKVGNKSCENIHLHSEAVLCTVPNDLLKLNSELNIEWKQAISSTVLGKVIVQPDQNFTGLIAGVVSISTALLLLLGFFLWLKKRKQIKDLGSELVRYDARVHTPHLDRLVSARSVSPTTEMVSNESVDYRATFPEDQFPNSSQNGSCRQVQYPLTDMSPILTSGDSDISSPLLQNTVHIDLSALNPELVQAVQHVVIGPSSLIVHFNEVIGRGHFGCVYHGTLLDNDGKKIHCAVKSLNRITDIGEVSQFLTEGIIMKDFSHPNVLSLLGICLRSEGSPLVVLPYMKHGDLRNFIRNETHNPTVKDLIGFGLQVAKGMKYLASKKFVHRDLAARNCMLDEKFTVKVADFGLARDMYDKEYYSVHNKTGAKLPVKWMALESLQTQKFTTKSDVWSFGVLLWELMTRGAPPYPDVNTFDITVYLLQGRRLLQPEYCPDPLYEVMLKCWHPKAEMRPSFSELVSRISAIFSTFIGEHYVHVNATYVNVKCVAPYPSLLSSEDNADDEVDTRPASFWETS
T1 sequence (F6ZDS4 whole entry partner, the tested form may be a part): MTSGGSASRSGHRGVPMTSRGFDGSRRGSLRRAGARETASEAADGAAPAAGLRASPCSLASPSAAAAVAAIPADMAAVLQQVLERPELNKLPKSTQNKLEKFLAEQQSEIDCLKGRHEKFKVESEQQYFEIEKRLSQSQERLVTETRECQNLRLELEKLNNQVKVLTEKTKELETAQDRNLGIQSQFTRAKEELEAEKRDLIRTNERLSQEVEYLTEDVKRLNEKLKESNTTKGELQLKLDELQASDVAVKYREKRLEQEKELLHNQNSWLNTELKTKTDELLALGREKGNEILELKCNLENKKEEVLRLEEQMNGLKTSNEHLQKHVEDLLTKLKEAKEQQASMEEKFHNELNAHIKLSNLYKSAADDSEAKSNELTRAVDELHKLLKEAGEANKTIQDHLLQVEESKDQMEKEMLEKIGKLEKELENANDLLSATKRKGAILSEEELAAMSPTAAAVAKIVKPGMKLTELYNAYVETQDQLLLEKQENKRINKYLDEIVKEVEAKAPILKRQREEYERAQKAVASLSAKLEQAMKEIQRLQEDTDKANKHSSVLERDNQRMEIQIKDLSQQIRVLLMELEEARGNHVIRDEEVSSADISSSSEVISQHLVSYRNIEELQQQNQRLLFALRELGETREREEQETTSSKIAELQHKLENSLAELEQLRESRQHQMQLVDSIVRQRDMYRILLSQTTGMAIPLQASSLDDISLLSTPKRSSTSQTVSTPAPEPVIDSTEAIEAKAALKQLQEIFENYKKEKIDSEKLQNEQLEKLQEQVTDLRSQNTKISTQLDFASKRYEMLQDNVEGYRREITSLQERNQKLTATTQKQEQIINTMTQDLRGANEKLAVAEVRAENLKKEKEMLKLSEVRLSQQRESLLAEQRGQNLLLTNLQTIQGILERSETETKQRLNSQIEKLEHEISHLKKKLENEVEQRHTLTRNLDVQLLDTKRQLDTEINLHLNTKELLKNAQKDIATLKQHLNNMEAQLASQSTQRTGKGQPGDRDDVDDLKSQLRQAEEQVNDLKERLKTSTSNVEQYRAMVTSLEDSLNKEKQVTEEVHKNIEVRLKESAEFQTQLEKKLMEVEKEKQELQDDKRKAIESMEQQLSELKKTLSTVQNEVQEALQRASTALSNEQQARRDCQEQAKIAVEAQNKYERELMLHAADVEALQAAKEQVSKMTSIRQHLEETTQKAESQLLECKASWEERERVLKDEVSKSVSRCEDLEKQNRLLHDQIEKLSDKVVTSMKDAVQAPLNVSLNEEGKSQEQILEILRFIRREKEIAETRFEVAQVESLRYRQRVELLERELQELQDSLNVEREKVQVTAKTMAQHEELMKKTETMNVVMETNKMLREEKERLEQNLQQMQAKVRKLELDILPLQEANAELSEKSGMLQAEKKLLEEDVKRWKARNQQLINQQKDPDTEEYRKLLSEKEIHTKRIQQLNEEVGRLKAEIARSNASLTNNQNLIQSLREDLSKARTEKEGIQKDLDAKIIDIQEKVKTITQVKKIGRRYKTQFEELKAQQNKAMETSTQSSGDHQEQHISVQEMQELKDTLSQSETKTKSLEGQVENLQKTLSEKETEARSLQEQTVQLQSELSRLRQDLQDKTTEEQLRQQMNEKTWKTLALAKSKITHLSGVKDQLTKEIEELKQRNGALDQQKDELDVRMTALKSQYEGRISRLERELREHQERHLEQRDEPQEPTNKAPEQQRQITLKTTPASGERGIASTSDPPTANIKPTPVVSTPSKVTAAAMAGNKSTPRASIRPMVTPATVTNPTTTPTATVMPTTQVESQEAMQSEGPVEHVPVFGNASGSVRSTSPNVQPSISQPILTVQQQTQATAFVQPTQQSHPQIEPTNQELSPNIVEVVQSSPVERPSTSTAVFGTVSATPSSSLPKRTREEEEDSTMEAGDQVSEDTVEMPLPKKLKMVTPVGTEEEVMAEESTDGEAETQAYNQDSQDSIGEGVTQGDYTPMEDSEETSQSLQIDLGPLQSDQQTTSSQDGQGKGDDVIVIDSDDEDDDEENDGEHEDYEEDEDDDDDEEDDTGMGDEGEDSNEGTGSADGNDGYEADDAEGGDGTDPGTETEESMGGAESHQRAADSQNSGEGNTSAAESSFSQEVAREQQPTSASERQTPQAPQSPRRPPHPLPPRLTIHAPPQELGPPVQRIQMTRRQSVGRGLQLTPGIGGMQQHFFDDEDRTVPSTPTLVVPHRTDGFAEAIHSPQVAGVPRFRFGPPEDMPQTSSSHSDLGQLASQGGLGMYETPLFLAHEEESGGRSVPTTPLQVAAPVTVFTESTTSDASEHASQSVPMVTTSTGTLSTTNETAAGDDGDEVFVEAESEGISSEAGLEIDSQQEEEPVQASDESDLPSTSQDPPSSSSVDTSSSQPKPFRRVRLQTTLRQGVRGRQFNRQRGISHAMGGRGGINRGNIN
T1 sequence (P16056 25-1379 limits assumed): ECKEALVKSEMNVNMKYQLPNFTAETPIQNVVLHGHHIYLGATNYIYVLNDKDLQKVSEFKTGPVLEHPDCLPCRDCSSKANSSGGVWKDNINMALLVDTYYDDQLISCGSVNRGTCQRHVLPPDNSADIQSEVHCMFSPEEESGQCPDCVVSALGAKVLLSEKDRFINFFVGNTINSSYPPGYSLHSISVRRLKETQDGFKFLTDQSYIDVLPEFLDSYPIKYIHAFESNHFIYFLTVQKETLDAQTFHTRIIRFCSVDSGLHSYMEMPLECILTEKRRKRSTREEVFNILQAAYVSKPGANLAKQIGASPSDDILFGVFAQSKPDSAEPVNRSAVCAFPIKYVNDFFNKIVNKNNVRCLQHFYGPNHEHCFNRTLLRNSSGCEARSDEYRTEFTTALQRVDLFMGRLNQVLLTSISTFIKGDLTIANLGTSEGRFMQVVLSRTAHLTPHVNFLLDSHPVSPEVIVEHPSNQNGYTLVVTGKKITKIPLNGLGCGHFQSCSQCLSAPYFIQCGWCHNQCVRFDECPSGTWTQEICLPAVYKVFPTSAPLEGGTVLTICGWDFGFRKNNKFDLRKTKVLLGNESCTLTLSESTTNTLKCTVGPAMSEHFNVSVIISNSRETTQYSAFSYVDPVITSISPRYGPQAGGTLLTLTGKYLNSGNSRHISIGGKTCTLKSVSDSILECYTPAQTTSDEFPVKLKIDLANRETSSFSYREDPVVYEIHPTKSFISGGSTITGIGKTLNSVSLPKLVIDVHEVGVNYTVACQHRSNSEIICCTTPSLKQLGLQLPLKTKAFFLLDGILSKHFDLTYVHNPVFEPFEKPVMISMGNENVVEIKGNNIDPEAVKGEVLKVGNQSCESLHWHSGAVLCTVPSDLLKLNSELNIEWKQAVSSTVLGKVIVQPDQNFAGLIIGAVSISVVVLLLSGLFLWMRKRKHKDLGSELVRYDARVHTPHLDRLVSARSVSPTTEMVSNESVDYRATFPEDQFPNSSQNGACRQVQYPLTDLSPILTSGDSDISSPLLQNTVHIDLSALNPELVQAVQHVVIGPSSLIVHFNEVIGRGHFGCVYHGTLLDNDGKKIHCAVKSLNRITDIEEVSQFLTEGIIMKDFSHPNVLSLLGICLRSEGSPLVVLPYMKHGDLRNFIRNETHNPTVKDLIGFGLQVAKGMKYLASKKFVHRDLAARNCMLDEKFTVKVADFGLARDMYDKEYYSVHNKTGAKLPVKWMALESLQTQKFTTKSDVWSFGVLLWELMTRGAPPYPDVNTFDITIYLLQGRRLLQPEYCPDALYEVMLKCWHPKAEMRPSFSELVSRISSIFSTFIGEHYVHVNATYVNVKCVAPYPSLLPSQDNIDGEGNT

As a reminder, the bioavailability is dose-corrected exposure relative to a reference, in per cent. Higher therefore signals good availability. As a reminder, the inhibition is the relative decrease from the control value, in per cent. The term IC50 denotes the point on the concentration scale where inhibition reaches its midpoint. On to `Fc1ccc(-c2cnc3nnc(C(F)(F)c4ccc5ncccc5c4)n3n2)cc1`, for which the bioavailability in [1] amounted to 48.3%. Besides, the “Ratio IC50” value in data set [2] was 10000; in data set [13], 10000; in data set [14], 10000; in [15] it was 10000; in [16] it was over 10000; in [17] it was over 10000. Also, the inhibition in data set [3] is 29.9%; in data set [11] it was “Dose-dependent effect”. Further, the inhibition entry in data set [4], in [5], in [6] and in data set [7] was “Active” each time. In addition, the concentration for half-maximal inhibition (IC50) in data set [8] was over 1 µM; with NCI-H292, over 10 µM; in the data set on NCI-H226, over 10 µM; in data set [9] it was over 10 µM; in [10] it was over 10 µM. For the same molecule, the inhibition in vivo at 6.25 mg/kg in [12] turned out to be 56.9%.
